Inhibition and IC50 data for 2 compounds are collected here from ChEMBL document CHEMBL4422684, “Identification of novel lysine demethylase 5-selective inhibitors by inhibitor-based fragment merging strategy” (Bioorg Med Chem, 2019).

The structures appear in SMILES notation.

Assay [1] concerns the target Lysine-specific demethylase 6B (Homo sapiens, UniProt O15054). Nature of the assay: Inhibition of human C-terminal FLAG-tagged KDM6B (1043 to end residues) expressed in baculovirus infected Sf9 insect cells at 25 uM using H3(21-44)-K27(Me3)-GK(Biotin)/2-OG as substrate measured after 1 hr by Alphalisa assay relative to control. A digest of the protocol: (§1)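 AlphaLISA demethylase assay in 50 mM HEPES pH 7.5, 0.1% BSA, 0.01% Tween 20 with DMSO. Enzyme and inhibitor combined, then peptide plus 2-OG (50 µM), Fe(II) (5 µM) and ascorbate (100 µM) in the added mix; 1 h at room temperature with shaking.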
Background: In Alpha technology, singlet oxygen from a donor bead excites a nearby acceptor bead.

Assay [2] addresses T1, Lysine-specific demethylase 2A (Homo sapiens, UniProt Q9Y2K7).
T1 sequence (Q9Y2K7 whole entry): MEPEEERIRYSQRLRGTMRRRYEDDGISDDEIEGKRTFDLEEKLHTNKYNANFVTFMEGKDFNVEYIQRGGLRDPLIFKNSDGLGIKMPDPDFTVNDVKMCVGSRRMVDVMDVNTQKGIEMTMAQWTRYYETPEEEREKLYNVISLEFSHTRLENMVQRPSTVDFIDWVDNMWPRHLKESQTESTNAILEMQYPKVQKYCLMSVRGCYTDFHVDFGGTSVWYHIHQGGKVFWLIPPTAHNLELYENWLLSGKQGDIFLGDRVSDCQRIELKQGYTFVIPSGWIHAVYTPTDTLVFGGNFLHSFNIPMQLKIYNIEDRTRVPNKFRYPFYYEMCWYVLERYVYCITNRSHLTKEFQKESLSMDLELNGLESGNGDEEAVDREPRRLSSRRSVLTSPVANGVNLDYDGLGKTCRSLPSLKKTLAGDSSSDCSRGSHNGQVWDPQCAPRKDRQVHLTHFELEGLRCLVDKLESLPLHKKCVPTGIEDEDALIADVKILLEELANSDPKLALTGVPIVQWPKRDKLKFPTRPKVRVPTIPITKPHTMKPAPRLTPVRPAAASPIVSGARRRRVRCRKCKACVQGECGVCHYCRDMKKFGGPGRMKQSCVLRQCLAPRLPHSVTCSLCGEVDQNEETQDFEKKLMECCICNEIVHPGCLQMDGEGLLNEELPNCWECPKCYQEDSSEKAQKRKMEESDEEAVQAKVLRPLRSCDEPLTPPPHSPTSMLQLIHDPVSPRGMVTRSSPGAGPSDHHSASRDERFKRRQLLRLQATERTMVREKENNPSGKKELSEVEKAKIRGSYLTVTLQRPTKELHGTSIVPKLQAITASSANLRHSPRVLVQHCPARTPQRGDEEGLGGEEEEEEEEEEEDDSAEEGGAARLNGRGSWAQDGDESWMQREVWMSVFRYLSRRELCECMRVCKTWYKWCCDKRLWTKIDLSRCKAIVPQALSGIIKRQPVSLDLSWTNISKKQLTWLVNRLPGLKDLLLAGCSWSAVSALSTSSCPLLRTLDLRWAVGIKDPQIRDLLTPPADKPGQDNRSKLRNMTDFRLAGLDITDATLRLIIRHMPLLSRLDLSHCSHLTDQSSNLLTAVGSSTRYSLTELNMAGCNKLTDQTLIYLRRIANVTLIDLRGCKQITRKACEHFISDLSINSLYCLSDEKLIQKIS
The experiment in a line: Inhibition of human N-terminal FLAG/Avi-tagged KDM2A (2 to 700 residues) expressed in baculovirus infected Sf9 insect cells using H3(21-44)-K36(Me2)-GK(Biotin)/2-OG as substrate measured after 1 hr by Alphalisa assay. A digest of the protocol: as §1

Assay [3] has as its target T2, Lysine-specific demethylase 3A (Homo sapiens) (UniProt Q9Y4C1).
T2 sequence (whole entry): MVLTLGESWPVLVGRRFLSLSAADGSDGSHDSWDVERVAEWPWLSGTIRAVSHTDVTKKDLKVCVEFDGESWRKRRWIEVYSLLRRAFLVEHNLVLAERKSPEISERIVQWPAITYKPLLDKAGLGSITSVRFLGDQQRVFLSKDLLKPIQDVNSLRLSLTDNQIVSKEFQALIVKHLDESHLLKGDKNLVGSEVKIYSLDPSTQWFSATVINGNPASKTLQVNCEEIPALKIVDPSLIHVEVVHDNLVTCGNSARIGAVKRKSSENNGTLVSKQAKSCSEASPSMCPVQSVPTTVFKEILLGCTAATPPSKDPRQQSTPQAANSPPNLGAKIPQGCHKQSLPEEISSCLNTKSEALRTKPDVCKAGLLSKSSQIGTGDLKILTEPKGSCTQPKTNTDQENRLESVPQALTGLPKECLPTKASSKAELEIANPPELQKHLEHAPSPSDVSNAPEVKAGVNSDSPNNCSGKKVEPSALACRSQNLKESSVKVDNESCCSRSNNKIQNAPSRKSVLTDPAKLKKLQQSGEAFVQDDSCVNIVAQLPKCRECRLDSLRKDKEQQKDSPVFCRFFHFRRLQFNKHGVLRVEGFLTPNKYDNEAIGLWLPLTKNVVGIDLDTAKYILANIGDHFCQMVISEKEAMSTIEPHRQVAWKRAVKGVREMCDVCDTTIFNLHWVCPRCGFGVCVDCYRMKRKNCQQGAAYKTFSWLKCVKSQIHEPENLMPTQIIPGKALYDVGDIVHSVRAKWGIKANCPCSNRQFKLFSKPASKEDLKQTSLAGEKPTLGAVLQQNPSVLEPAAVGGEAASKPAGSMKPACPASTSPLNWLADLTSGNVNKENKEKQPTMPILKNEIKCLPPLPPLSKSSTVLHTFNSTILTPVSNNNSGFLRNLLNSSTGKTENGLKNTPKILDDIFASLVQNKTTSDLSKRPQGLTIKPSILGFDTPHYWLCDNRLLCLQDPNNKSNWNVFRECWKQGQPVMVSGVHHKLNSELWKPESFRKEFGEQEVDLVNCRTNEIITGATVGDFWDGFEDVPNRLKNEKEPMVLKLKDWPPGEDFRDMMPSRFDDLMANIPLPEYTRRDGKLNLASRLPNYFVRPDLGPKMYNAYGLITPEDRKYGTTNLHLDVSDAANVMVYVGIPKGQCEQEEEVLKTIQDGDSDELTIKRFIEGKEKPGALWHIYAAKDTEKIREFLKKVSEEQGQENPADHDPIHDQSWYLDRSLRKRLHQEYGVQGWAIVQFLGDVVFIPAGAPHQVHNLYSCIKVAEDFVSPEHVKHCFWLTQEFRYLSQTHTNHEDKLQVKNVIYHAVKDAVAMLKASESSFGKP
The experiment in a line: Inhibition of human N-terminal FLAG-tagged KDM3A (2 to 1321 residues) expressed in baculovirus infected Sf9 insect cells at 25 uM using H3(1-21)K9(Me1)-GGK(Biotin)/2-OG as substrate measured after 1 hr by Alphalisa assay relative to control. In outline:
as §1

The target of assay [4] is Histone lysine demethylase PHF8 (Homo sapiens, UniProt Q9UPP1). The experiment in a line: Inhibition of human N-terminal FLAG-tagged KDM7B (2 to 525 residues) expressed in baculovirus infected Sf9 insect cells using H3(1-21)K9(Me2)-GGK(Biotin)/2-OG as substrate measured after 1 hr by Alphalisa assay. In outline: as §1

As usually defined, the inhibition is the share of the control response that was lost under treatment. One may read the IC50 as the concentration that gives 50% inhibition. Read a low IC50 as greater potency.

Sequence of Histone lysine demethylase PHF8 (Q9UPP1 whole entry, the tested form may be a part): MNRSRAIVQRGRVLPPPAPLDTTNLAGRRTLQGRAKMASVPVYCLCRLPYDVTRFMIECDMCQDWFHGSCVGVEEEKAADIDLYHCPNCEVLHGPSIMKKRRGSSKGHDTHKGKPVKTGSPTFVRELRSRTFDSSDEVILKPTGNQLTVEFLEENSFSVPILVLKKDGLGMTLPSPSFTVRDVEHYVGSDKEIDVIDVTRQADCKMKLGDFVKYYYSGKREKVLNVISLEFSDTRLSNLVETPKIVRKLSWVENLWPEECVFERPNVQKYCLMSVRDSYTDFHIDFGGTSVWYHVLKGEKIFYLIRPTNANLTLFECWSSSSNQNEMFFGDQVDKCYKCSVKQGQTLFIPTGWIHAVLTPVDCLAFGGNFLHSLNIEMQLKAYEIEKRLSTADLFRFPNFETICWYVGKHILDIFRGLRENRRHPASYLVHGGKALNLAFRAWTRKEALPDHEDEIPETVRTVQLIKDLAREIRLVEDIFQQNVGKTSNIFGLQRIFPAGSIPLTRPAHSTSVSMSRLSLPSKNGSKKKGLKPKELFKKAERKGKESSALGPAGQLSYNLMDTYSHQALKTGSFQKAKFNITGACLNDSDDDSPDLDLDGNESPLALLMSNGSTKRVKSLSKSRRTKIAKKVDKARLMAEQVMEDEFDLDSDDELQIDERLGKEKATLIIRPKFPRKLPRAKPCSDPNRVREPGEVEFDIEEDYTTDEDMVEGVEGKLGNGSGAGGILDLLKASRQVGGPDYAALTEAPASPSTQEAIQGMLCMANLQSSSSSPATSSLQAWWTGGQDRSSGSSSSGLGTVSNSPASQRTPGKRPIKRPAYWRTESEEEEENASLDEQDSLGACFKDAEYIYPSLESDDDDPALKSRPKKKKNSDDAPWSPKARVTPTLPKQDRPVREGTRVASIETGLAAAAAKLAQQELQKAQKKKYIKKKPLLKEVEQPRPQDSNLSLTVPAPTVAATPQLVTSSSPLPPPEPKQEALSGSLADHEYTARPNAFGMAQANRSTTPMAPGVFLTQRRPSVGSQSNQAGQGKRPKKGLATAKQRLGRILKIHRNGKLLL
Sequence of Lysine-specific demethylase 6B (O15054 whole entry): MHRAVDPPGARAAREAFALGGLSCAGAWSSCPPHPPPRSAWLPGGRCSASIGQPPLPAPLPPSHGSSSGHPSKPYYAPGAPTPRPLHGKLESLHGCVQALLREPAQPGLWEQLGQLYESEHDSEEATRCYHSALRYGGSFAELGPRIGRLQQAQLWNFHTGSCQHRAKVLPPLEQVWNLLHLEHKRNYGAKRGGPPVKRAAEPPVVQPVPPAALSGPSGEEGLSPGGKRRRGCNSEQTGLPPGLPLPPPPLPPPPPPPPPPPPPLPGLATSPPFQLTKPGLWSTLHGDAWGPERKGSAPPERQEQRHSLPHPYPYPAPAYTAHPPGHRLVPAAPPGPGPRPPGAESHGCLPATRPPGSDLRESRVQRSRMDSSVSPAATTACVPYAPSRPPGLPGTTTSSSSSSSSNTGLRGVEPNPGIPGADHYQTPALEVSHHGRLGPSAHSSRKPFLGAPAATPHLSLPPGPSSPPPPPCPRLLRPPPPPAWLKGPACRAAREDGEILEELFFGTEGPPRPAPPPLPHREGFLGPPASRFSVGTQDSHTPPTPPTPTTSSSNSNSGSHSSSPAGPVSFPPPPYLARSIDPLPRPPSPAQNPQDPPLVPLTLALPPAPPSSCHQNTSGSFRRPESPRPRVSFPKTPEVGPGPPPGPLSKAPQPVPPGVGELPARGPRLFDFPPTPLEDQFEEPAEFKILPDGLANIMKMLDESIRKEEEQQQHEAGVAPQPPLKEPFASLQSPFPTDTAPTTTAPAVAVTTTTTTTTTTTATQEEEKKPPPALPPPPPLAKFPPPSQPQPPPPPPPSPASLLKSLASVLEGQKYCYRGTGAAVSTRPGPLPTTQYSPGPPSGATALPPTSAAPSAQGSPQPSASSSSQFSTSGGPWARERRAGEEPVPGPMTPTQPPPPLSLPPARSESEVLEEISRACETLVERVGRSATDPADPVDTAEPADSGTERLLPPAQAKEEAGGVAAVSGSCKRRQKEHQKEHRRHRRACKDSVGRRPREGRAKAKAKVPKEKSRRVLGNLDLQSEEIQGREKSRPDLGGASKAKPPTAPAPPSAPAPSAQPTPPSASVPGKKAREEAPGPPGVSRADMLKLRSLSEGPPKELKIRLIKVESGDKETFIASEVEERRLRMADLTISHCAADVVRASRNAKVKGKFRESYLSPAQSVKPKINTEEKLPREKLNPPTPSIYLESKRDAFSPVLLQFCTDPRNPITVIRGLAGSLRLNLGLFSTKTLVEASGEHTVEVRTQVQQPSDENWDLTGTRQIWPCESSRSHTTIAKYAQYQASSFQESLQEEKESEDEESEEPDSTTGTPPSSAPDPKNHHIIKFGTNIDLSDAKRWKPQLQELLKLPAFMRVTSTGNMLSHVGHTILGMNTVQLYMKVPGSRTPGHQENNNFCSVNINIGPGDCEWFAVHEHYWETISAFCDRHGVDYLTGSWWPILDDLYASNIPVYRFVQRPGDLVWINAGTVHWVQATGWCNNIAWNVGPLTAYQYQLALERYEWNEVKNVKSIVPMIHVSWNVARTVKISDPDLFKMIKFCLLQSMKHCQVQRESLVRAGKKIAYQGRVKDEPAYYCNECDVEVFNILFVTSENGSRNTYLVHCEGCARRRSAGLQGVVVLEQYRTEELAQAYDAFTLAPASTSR

Compound `CC(C)c1c(-c2ccccc2)[nH]c2c(C#N)cnn2c1=O` registered an inhibition in assay [1] of 69.1%.

With `CCCCCCN(C)Cc1ccc(-c2[nH]c3c(C#N)cnn3c(=O)c2C(C)C)cc1`, the IC50 in assay [2] and in assay [4] was more than 50 µM throughout. The same compound showed an inhibition in assay [3] of 13%.
